# Measurements gathered from unrelated publications.
# Protocols differ between the studies behind these lines.
# Organism: Aspergillus niger
# Read-out: microbial growth
SMILES,technique,strain,tested at,measurement,value
Oc1ccc(Br)cc1-c1nc2ccccc2[nH]1,,ATCC16404,,MIC,512 µg/mL
Cc1ccc(C)n1-c1ccc(-c2nnc(-c3ccc(Br)cc3)[nH]2)cc1,broth dilution,ATCC6275,,MIC,4 µg/mL
O=C1NN=C(N=Cc2ccc(O)cc2O)C1=NNn1c(-c2ccccc2)nc2ccccc2c1=O,broth dilution,,,MIC,107 µM
Cc1ccc(C)n1-c1ccc(-c2nnc(S)s2)cc1,broth dilution,ATCC6275,,MIC,125 µg/mL
Cc1ccc2nc(-c3cc(Br)ccc3O)[nH]c2c1,,ATCC16404,,MIC,256 µg/mL
CC1=NN(CNC(=O)c2ccccc2)C(=O)C1=NNn1c(-c2ccccc2)nc2ccccc2c1=O,broth dilution,,,MIC,104 µM
Clc1ccccc1C(c1ccccc1)(c1ccccc1)n1ccnc1,disc diffusion,,100 µg/mL,inhibition zone,18 mm
CSc1ccc(-c2nc3ccc(C)cc3[nH]2)cc1,,ATCC16404,,MIC,64 µg/mL
Clc1ccccc1C(c1ccccc1)(c1ccccc1)n1ccnc1,disc diffusion,,20000 µg/mL,inhibition zone,25 mm
Cc1cc(=O)[nH]n1C(=O)c1ccc(-n2c(C)ccc2C)cc1,broth dilution,ATCC6275,,MIC,250 µg/mL
Cc1ccc2nc(-c3ccc(Cl)c(Cl)c3)[nH]c2c1,,ATCC16404,,MIC,32 µg/mL
CC1=NN(CNC(=O)c2ccccn2)C(=O)C1=NNn1c(-c2ccccc2)nc2ccccc2c1=O,broth dilution,,,MIC,104 µM
Cc1ccc2nc(-c3ccco3)n(Cc3ccccc3)c2c1,,ATCC16404,,MIC,512 µg/mL
Cc1ccc(C)n1-c1ccc(-c2nnc(-c3ccc(O)cc3)[nH]2)cc1,broth dilution,ATCC6275,,MIC,31.2 µg/mL
O=C1NN=C(N=Cc2ccccc2)C1=NNn1c(-c2ccccc2)nc2ccccc2c1=O,broth dilution,,,MIC,57.1 µM
Cc1ccc(C)n1-c1ccc(-c2n[nH]c(=S)[nH]2)cc1,broth dilution,ATCC6275,,MIC,> 500 µg/mL
O=C(O)c1cn(C2CC2)c2cc(N3CCNCC3)c(F)cc2c1=O,broth dilution,,,MIC,25.5 µM
